Laboratory results as given in ChEMBL document CHEMBL1275434, “In vitro evaluation of CBR-2092, a novel rifamycin-quinolone hybrid antibiotic: studies of the mode of action in Staphylococcus aureus” (Antimicrob Agents Chemother, 2008).
Calls of active or inactive are those of the source.

Assays:
Staphylococcus aureus [1] = assay: Antimicrobial activity against Staphylococcus aureus CB1884; format: functional
Staphylococcus aureus [2] = assay: Antimicrobial activity against Staphylococcus aureus CB1887 harboring rpoB R484H, L520 deficient gyrA, […], R236 duplicated parC and parC H103Y mutant genes selected after ABT-719 exposure for 20 days; format: functional; details: CB1887, 480 h
Staphylococcus aureus [3] = assay: Antimicrobial activity against Staphylococcus aureus CB370 harboring rpoB H481Y mutant gene; format: functional
Staphylococcus aureus [4] = assay: Antimicrobial activity against Staphylococcus aureus CB814 harboring […] and parC S80F mutant genes; format: functional
Staphylococcus aureus [5] = assay: Antimicrobial activity against Staphylococcus aureus CB1952 harboring rpoB S486L, gyrA […], gyrA E88Q, gyrA G532S, parC S80F, parC E84L mutant genes selected after CBR-2092 exposure for 21 days; format: functional; details: CB1952, 504 h
Staphylococcus aureus [6] = assay: Antimicrobial activity against Staphylococcus aureus CB815 harboring rpoB H481Y, gyrA […] and parC S80F mutant genes; format: functional
Staphylococcus aureus [7] = assay: Antimicrobial activity against Staphylococcus aureus CB1953 harboring rpoB H481Y, gyrA S84L, gyrA V598I, parC S80F, parC R570H mutant genes selected after CBR-2092 exposure for 7 days; format: functional; details: CB1953, 168 h
Staphylococcus aureus [8] = assay: Antimicrobial activity against Staphylococcus aureus CB1954 harboring rpoB H481Y, gyrA S84L, K809 deficient gyrA, parC S80F, parC A523D mutant genes selected after CBR-2092 exposure for 7 days; format: functional; details: CB1954, 168 h
Procedure, shortened: (§1)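 CLSI broth microdilution MIC in cation-adjusted Mueller-Hinton (MHII) broth supplemented with 0.002% (vol/vol) polysorbate 80, included to limit compound loss to plastic surfaces.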

[9] = Inhibition of Staphylococcus aureus wild-type RNA polymerase RpoB
Procedure, shortened: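 Recombinant S. aureus σA RNA polymerase holoenzyme in a single-round transcription assay using the pGL2B-T7A1-G-less template. The 272-nucleotide G-less RNA product was quantified by gel electrophoresis. IC50 is the concentration halving the product formed without test agent.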

[10] = Inhibition of Staphylococcus aureus RpoB H481Y mutant
Procedure, shortened: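 Recombinant S. aureus σA RNA polymerase holoenzyme carrying RpoB H481Y. Single-round transcription of the pGL2B-T7A1-G-less template. The 272-nt G-less RNA product is quantified by gel electrophoresis. IC50 is the concentration that inhibits 50% of product formed without inhibitor.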

Staphylococcus aureus [11] = assay: Antimicrobial activity against Staphylococcus aureus CB190 by broth microdilution method; format: functional
Staphylococcus aureus [12] = assay: Antimicrobial activity against Staphylococcus aureus CB811 harboring quinolone-resistant gyrA S84L mutant gene by broth microdilution method; format: functional; procedure, shortened: as §1
Staphylococcus aureus [13] = assay: Antimicrobial activity against Staphylococcus aureus CB808 harboring quinolone-resistant parC S80F mutant gene by broth microdilution method; format: functional; procedure, shortened: as §1
Staphylococcus aureus [14] = assay: Antimicrobial activity against Staphylococcus aureus CB814 harboring fluoroquinolone-resistant gyrA S84L and parC S80F mutant genes by broth microdilution method; format: functional; procedure, shortened: as §1
Staphylococcus aureus [15] = assay: Antimicrobial activity against Staphylococcus aureus CB370 harboring rifampin-resistant rpoB H481Y mutant gene by broth microdilution method; format: functional; procedure, shortened: as §1
Staphylococcus aureus [16] = assay: Antimicrobial activity against Staphylococcus aureus CB812 harboring rpo B H481Y and gyrA S84L mutant genes by broth microdilution method; format: functional; procedure, shortened: as §1
Staphylococcus aureus [17] = assay: Inhibition of DNA synthesis in Staphylococcus aureus CB190 assessed as decrease in [methyl-3H]thymidine incorporation at 0.032 ug/ml; format: functional, organism-based
Staphylococcus aureus [18] = assay: Inhibition of RNA synthesis in Staphylococcus aureus CB190 assessed as decrease in [5,6-3H]uridine incorporation at 0.032 ug/ml; format: functional, organism-based
Staphylococcus aureus [19] = assay: Inhibition of protein synthesis in Staphylococcus aureus CB190 assessed as decrease in L-[3,4,5-3H]leucine incorporation at 0.032 ug/ml; format: functional, organism-based
Staphylococcus aureus [20] = assay: Inhibition of cell wall synthesis in Staphylococcus aureus CB190 assessed as decrease in [2,3-3H]D-alanine incorporation at 0.032 ug/ml; format: functional, organism-based
Staphylococcus aureus [21] = assay: Inhibition of DNA synthesis in rifamycin-resistant Staphylococcus aureus CB370 harboring rpoB H481Y mutant gene assessed as [methyl-3H]thymidine incorporation at 0.032 ug/ml; format: functional, organism-based
Procedure, shortened: (§2)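 Macromolecular synthesis time course in S. aureus, measuring incorporation of [methyl-3H]thymidine (DNA), [5,6-3H]uridine (RNA) or [2,3-3H]D-alanine (cell wall). At each time point, incorporation is expressed as percent of the DMSO-treated control culture. Incorporation at time zero is set to 100%.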

Staphylococcus aureus [22] = assay: Inhibition of RNA synthesis in rifamycin-resistant Staphylococcus aureus CB370 harboring rpoB H481Y mutant gene assessed as [5,6-3H]uridine incorporation at 0.032 ug/ml; format: functional, organism-based; procedure, shortened: as §2
Staphylococcus aureus [23] = assay: Inhibition of protein synthesis in rifamycin-resistant Staphylococcus aureus CB370 harboring rpoB H481Y mutant gene assessed as L-[3,4,5-3H]leucine incorporation at 0.032 ug/ml; format: functional, organism-based
Procedure, shortened: (§3)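 Time-course radiolabel incorporation in S. aureus cultures with test agent. Precursors: [methyl-3H]thymidine (DNA), [5,6-3H]uridine (RNA), L-[3,4,5-3H]leucine (protein), [2,3-3H]D-alanine (cell wall). At each time point, incorporation with agent is expressed relative to the DMSO-treated control culture as percent incorporation. Time-zero incorporation is set to 100%.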

Staphylococcus aureus [24] = assay: Inhibition of cell wall synthesis in rifamycin-resistant Staphylococcus aureus CB370 harboring rpoB H481Y mutant gene assessed as [2,3-3H]D-alanine incorporation at 0.032 ug/ml; format: functional, organism-based; procedure, shortened: as §2
Staphylococcus aureus [25] = assay: Inhibition of DNA synthesis in quinolone-resistant Staphylococcus aureus CB814 harboring gyrA S84L and parC S80F mutant genes assessed as decrease in [methyl-3H]thymidine incorporation at 0.032 ug/ml; format: functional, organism-based; procedure, shortened: as §2
Staphylococcus aureus [26] = assay: Inhibition of RNA synthesis in quinolone-resistant Staphylococcus aureus CB814 harboring gyrA S84L and parC S80F mutant genes assessed as decrease in [5,6-3H]uridine incorporation at 0.032 ug/ml; format: functional, organism-based; procedure, shortened: as §2
Staphylococcus aureus [27] = assay: Inhibition of protein synthesis in quinolone-resistant Staphylococcus aureus CB814 harboring gyrA S84L and parC S80F mutant genes assessed as decrease in L-[3,4,5-3H]leucine incorporation at 0.032 ug/ml; format: functional, organism-based; procedure, shortened: as §3
Staphylococcus aureus [28] = assay: Inhibition of cell wall synthesis in quinolone-resistant Staphylococcus aureus CB814 harboring gyrA S84L and parC S80F mutant genes assessed as decrease in [2,3-3H]D-alanine incorporation at 0.032 ug/ml; format: functional, organism-based; procedure, shortened: as §2
Staphylococcus aureus [29] = assay: Antimicrobial activity against rifampin-sensitive Staphylococcus aureus CB190 by broth microdilution method; format: functional; procedure, shortened: as §1
Staphylococcus aureus [30] = assay: Antimicrobial activity against rifampin-sensitive Staphylococcus aureus CB190 harboring rpoB H481Y mutant gene by broth microdilution method; format: functional; procedure, shortened: as §1
Staphylococcus aureus [31] = assay: Antimicrobial activity against rifampin-sensitive Staphylococcus aureus CB190 harboring rpoB Q468L mutant gene by broth microdilution method; format: functional; procedure, shortened: as §1
Staphylococcus aureus [32] = assay: Antimicrobial activity against rifampin-sensitive Staphylococcus aureus CB190 harboring rpoB Q468K mutant gene by broth microdilution method; format: functional; procedure, shortened: as §1
Staphylococcus aureus [33] = assay: Antimicrobial activity against rifampin-sensitive Staphylococcus aureus CB190 harboring rpo BH481D mutant gene by broth microdilution method; format: functional; procedure, shortened: as §1
Staphylococcus aureus [34] = assay: Antimicrobial activity against rifampin-sensitive Staphylococcus aureus CB190 harboring rpoB H472 mutant gene by broth microdilution method; format: functional; procedure, shortened: as §1
Staphylococcus aureus [35] = assay: Antimicrobial activity against rifampin-sensitive Staphylococcus aureus CB190 harboring rpoB D471Y mutant gene by broth microdilution method; format: functional; procedure, shortened: as §1
Staphylococcus aureus [36] = assay: Antimicrobial activity against rifampin-sensitive Staphylococcus aureus CB190 harboring rpoB E473 mutant gene by broth microdilution method; format: functional; procedure, shortened: as §1
Staphylococcus aureus [37] = assay: Antimicrobial activity against rifampin-sensitive Staphylococcus aureus CB190 harboring rpoB H481N mutant gene by broth microdilution method; format: functional; procedure, shortened: as §1
Staphylococcus aureus [38] = assay: Antimicrobial activity against rifampin-sensitive Staphylococcus aureus CB190 harboring rpoB N474K mutant gene by broth microdilution method; format: functional; procedure, shortened: as §1
Staphylococcus aureus [39] = assay: Antimicrobial activity against rifampin-sensitive Staphylococcus aureus CB190 harboring rpoB A477V mutant gene by broth microdilution method; format: functional; procedure, shortened: as §1
Staphylococcus aureus [40] = assay: Antimicrobial activity against rifampin-sensitive Staphylococcus aureus CB190 harboring rpoB D471G mutant gene by broth microdilution method; format: functional; procedure, shortened: as §1
Staphylococcus aureus [41] = assay: Antimicrobial activity against Staphylococcus aureus CB809 harboring rpoB H481Y and parC S80F mutant genes by broth microdilution method
Staphylococcus aureus [42] = assay: Antimicrobial activity against Staphylococcus aureus CB815 harboring rpoB H481Y, gyrA S84L and parC S80F mutant genes by broth microdilution method
Staphylococcus aureus [43] = assay: Antimicrobial activity against Staphylococcus aureus CB1947 harboring rpoB H481Y, gyrA S84L, E697 deficient gyrA, parC G167V mutant genes selected after CBR-2092 exposure for 20 days; details: CB1947, 480 h

CO[C@H]1/C=C/O[C@@]2(C)Oc3c(C)c(O)c4c(O)c(c(/C=N/N5CCN(C)CC5)c(O)c4c3C2=O)NC(=O)/C(C)=C\C=C\[C@H](C)[C@H](O)[C@@H](C)[C@@H](O)[C@@H](C)[C@H](OC(C)=O)[C@@H]1C [RIFAMPIN]
inactive: Activity (Staphylococcus aureus [21]) | Activity (Staphylococcus aureus [22]) | Activity (Staphylococcus aureus [23]) | Activity (Staphylococcus aureus [24])
> 64 µg/mL: MIC (Staphylococcus aureus [30]) | MIC (Staphylococcus aureus [31]) | MIC (Staphylococcus aureus [32]) | MIC (Staphylococcus aureus [33])
active: Activity (Staphylococcus aureus [17]) | Activity (Staphylococcus aureus [18]) | Activity (Staphylococcus aureus [19]) | Activity (Staphylococcus aureus [20]) | Activity (Staphylococcus aureus [25]) | Activity (Staphylococcus aureus [26]) | Activity (Staphylococcus aureus [27]) | Activity (Staphylococcus aureus [28])
15 nM: IC50 [9]
0.25 µg/mL: MIC (Staphylococcus aureus [40])
> 25000 nM: IC50 [10]
> 250 µg/mL: MIC (Staphylococcus aureus [1]) | MIC (Staphylococcus aureus [2]) | MIC (Staphylococcus aureus [3]) | MIC (Staphylococcus aureus [5]) | MIC (Staphylococcus aureus [15]) | MIC (Staphylococcus aureus [16]) | MIC (Staphylococcus aureus [41]) | MIC (Staphylococcus aureus [42]) | MIC (Staphylococcus aureus [43])
32 µg/mL: MIC (Staphylococcus aureus [34])
2 µg/mL: MIC (Staphylococcus aureus [37]) | MIC (Staphylococcus aureus [38])
> 125 µg/mL: MIC (Staphylococcus aureus [6]) | MIC (Staphylococcus aureus [7]) | MIC (Staphylococcus aureus [8])
8 µg/mL: MIC (Staphylococcus aureus [36])
16 µg/mL: MIC (Staphylococcus aureus [35])
0.008 µg/mL: MIC (Staphylococcus aureus [4]) | MIC (Staphylococcus aureus [11]) | MIC (Staphylococcus aureus [12]) | MIC (Staphylococcus aureus [13]) | MIC (Staphylococcus aureus [14]) | MIC (Staphylococcus aureus [29])
1 µg/mL: MIC (Staphylococcus aureus [39])
